Test results as given in PubChem BioAssay.
Activity calls are given as the source filed them.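 Rule for the calls, unless noted: active = NADPH fluorescence slope more negative than the mean of all samples by about 3 SD, 99.7% confidence; inactive = the rest.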

What was measured:
[1] = inhibitors of TNFa-induced NFkB p65 translocation, primary screen, imaging, HUVEC, MLSMR starter and 10KST1 sets (AID 438;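 active = inhibition above 20% together with a positive visual image hit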;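 note: compound added about 3h40 before a 20 min TNFalpha stimulation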;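 for inhibition: signal is the nuclear over cytoplasmic p65 intensity ratio per well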); conditions: HUVEC TNFa-induced p65 nuclear translocation; cell count: measured here: nuclei count (cytotoxicity indicator), at 2.08 µM; inhibition: at 2 µM, stronger effect = higher value, 0% TNFa-plus-vehicle, 100% no-TNFa wells
[2] = inhibitors of E-selectin induction by TNFa, primary screen, imaging, HUVEC, immunofluorescence, MLSMR starter and 10KST1 sets (AID 487;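 active = visually confirmed hit in the image check and inhibition above 20%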;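 for inhibition: signal is fraction of cell area covered by stained E-selectin grains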;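 for nuclei count: 100% = median nuclei count of all wells on the same plate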); conditions: HUVEC TNFalpha-induced E-selectin immunofluorescence imaging, at 2 µM; inhibition: stronger effect = higher value; nuclei count: measured here: cell number, toxicity
[3] = DUSP6 inhibitors restoring Erk phosphorylation by chemical complementation, primary imaging in DUSP6-transfected HeLa (AID 609;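 active = compounds giving at least 50% inhibition in the cell-based MKP-3 phosphatase rescue imaging test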;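 for inhibition: phospho-Erk level distribution per well compared with pooled transfected vehicle control wells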); conditions: HeLa MKP-3 transfected, phospho-Erk imaging KS statistic, at 10 µM, cells stimulated with TPA for 15 min
[4] = target: Dual specificity protein phosphatase 6 (Homo sapiens) (UniProt Q16828); assay: as above; conditions: HeLa MKP-3 transfected, phospho-Erk imaging KS statistic; at 10 µM; stronger effect = higher value; cells stimulated with TPA for 15 min
[5] = target: Voltage-gated potassium channel subunit beta-2 (Rattus norvegicus) (UniProt P62483); assay: KvBeta enzyme negative modulators, primary screen, biochemical, NADPH fluorescence (AID 622;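 active = fluorescence slope higher than the sample average by over 3 SD, cut at about -0.22 in these data, passing the limit was not always enough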;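 note: slope of raw intensity against log time taken from 70 to 1610 s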); conditions: recombinant KvBeta, 4-cyanobenzaldehyde reduction, at 10 µM, stronger effect = higher value
[6] = target: Voltage-gated potassium channel subunit beta-2 (Rattus norvegicus) (UniProt P62483); assay: KvBeta positive modulators, primary screen, biochemical, NADPH fluorescence (AID 623); conditions: Recombinant KvBeta, NADPH fluorescence decrease slope, 10 min; at 10 µM; stronger effect = lower value;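 note: fluorescence intensity change per second fitted from 20 to 320 s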
[7] = target: Alpha-2C adrenergic receptor (Homo sapiens) (UniProt P18825); assay: modulators of alpha2C/GIRK thallium flux, primary screen, cell-based, HEK293 alpha2C/GIRK1/2 (AID 624;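 active = fluorescence slope after compound addition differing from the mean of all screened samples at 99.7% confidence, in either direction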;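 note: slope of fluorescence ratio to pre-addition baseline per second over 15 to 24 s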); conditions: thallium flux BTC fluorescence, at 10 µM, actives lie on both sides
[8] = inhibitors of Chlamydomonas gravitaxis, primary screen, whole organism, Chlamydomonas reinhardtii, WT vs cilia-less mutant, absorbance, 96-well (AID 463189;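 active = inhibition at or above 50% relative to wild type and mutant plate controls; inactive = inhibition below 50%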;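 note: 0% = wild type cc124 cells in DMSO and 100% = ciliumless bld1 mutant cells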); conditions: OD600 absorbance, 2 days, at 10 µM, stronger effect = higher value
[9] = inhibitors of larval lipid processing in zebrafish, primary screen, whole organism, PED6 fluorescence, gall bladder and intestine (AID 686;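 active = a full or partial loss of lipid-probe fluorescence in the fish gall bladder, intestine or both, judged by eye; inactive = no fluorescence loss, or compound toxic to the fish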;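 note: larvae 5 to 7 days old with five fish per well; signal comes from phospholipase A2 cleavage of quenched PED6 carried via bile; overnight exposure to compound and PED6 before scoring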); conditions: Zebrafish larvae PED6 lipid processing, fluorescence scoring; screened at 20 µM (by protocol)
In short: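 Test system – live zebrafish larvae aged 5-7 days, whole organism · Buffer or medium – E3 fish medium · Reagent – quenched phospholipase substrate PED6, 100 nM final, ingested by larvae · Doses – 20 µM single dose · Incubation – overnight compound and PED6 incubation · Technique – visual fluorescence microscopy scoring of gall bladder, gut · Read-out basis – visual per-well fluorescence inhibition score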

[10] = measured here: cell density z-score
[11] = measured here: nuclear c-Myc green intensity z-score
[12] = measured here: nuclear pErk red intensity z-score, stronger effect = higher value

Sequence of Alpha-2C adrenergic receptor (Homo sapiens) (P18825 whole entry, looked up): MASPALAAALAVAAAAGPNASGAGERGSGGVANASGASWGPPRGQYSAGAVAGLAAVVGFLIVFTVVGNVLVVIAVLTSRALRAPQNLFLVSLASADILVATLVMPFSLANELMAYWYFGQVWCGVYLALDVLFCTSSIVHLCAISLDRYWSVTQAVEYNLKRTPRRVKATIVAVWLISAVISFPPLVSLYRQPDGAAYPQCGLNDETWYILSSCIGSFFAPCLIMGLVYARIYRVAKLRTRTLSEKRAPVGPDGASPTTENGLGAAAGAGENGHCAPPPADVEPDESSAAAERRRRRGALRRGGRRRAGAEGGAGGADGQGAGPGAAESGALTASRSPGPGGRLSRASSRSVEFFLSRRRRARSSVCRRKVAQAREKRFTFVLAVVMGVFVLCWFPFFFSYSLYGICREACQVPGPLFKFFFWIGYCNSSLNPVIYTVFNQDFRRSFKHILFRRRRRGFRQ
Sequence of Voltage-gated potassium channel subunit beta-2 (Rattus norvegicus) (P62483 whole entry, looked up): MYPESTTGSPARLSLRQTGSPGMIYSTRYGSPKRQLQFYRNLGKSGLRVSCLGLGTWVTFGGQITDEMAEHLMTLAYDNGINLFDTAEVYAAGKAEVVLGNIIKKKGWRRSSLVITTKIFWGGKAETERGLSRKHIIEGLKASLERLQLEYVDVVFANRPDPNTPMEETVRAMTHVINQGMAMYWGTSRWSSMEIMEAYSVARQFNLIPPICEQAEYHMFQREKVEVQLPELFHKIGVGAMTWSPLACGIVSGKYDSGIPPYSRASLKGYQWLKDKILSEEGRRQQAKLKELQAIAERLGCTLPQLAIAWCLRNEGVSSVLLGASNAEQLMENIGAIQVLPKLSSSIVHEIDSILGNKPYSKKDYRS
Sequence of Dual specificity protein phosphatase 6 (Homo sapiens) (Q16828 whole entry, looked up): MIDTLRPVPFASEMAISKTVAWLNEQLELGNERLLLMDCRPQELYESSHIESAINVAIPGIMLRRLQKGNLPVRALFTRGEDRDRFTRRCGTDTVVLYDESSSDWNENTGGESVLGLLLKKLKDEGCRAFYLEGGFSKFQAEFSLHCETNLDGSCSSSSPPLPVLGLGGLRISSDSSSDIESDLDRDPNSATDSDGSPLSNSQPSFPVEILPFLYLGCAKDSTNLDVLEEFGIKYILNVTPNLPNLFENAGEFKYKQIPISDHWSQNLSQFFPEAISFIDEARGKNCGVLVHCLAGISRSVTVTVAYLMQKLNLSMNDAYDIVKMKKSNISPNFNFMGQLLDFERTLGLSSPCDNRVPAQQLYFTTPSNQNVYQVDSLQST

Row | SMILES | cell count [1] | inhibition [1] | inhibition [2] | nuclei count [2] [%] | z-score [3, 10] | z-score [3, 11] | z-score [3, 12] | inhibition [4] | fluorescence slope [5] | NADPH fluorescence slope [6] | slope [7] | inhibition [8] | outcome [9]
1 | COc1ccc(C2C=C(c3ccc(Cl)cc3)Nc3nc(NC(C)=O)nn32)cc1 (stereo not given) | 325 | 1.9% (inactive) | -27.6% (inactive) | 159 | -0.557 | 0.239 | 0.747 | -8.76% (inactive) | -0.144 (inactive) | 4.9e-05 (inactive) | 0.00461 (inactive) | 7.51% (inactive) | 
2 | COc1ccc(CNC(=O)[C@H](C)NC(=O)C2CCN(S(=O)(=O)c3ccc(C)cc3)CC2)cc1 | 299 | 10.2% (inactive) | -34.1% (inactive) | 110 | -1.17 | 1.31 | 0.673 | -3.5% (inactive) | -0.475 (inactive) | -9.4e-05 (inactive) | 0.00578 (inactive) | -1.92% (inactive) | 
3 | CCOC(=O)c1cc2c(=O)n3ccccc3nc2n(Cc2ccccc2Cl)c1=N | 339 | 0.5% (inactive) | -3.3% (inactive) | 161 | -0.704 | 0.973 | 1.09 | -1.75% (inactive) | -0.39 (inactive) | -0.000121 (inactive) | 0.00529 (inactive) | 12.4% (inactive) | 
4 | C=C1C2(C(=O)Nc3nccs3)CCC(C2)C1(C)C (stereo not given) | 357 | -0.5% (inactive) | -34.7% (inactive) | 138 | -1.77 | 1.86 | 0.223 | -3.5% (inactive) | -0.4 (inactive) | -0.000131 (inactive) | 0.00676 (inactive) | 0.99% (inactive) | 
5 | Cc1c(C)c2cc(Cl)c(O)c(CN3CCN(C)CC3)c2oc1=O | 394 | -6.5% (inactive) | -104% (inactive) | 179 | -0.305 | -0.256 | 0.789 | -10.5% (inactive) | -0.121 (inactive) | 3.5e-05 (inactive) | 0.00398 (inactive) | 14% (inactive) | 
6 | COCCCNc1nc(-c2ccncc2)nc2ccccc12 | 419 | 1.9% (inactive) | -227% (inactive) | 126 | 1.01 | -0.929 | -0.825 | 18.2% (inactive) | -0.514 (inactive) | -8.3e-05 (inactive) | 0.00557 (inactive) | 138% (active) | 
7 | COc1ccc(NCc2cc3ccccc3[nH]c2=O)cc1 | 254 | -8.8% (inactive) | -69.8% (inactive) | 90 | -0.199 | -0.583 | 0.127 | -12.3% (inactive) | -0.408 (inactive) | -3.2e-05 (inactive) | 0.00788 (inactive) | 7.35% (inactive) | 
8 | COCCNc1oc(-c2ccc(Cl)cc2)nc1C#N | 465 | -6.3% (inactive) | -25.2% (inactive) | 161 | 1.04 | -0.285 | -0.188 | 2.46% (inactive) | -0.17 (inactive) | 9.3e-06 (inactive) | 0.00534 (inactive) | 10.6% (inactive) | inactive
9 | CC1CCN(c2oc(-c3ccccc3Cl)nc2C#N)CC1 | 601 | -11.3% (inactive) | 36.1% (inactive) | 153 | -0.563 | 0.859 | 0.215 | -0.674% (inactive) | -0.397 (inactive) | -0.000144 (inactive) | 0.00562 (inactive) | 4.67% (inactive) | inactive
10 | CCCOc1ccc(N2C(=O)CC(N(CCC)C(=O)CCC(=O)O)C2=O)cc1 (stereo not given) | 468 | -11.6% (inactive) | -161% (inactive) | 204 | -1.24 | -0.331 | -0.093 | 7.7% (inactive) | -0.384 (inactive) | -9.2e-06 (inactive) | 0.00456 (inactive) | 11.3% (inactive) | inactive; toxic
11 | COc1cccc(/C(O)=C2/C(=O)C(=O)N(CCN(C)C)C2c2ccc(Br)cc2)c1 (stereo not given) | 321 | 18.1% (inactive) | 14.2% (inactive) | 102 | 0.101 | 1.46 | -0.618 | -12.3% (inactive) | -0.456 (inactive) | 7.9e-06 (inactive) | 0.00697 (inactive) | 28.7% (inactive) | 
